Data on 14 compounds can be found in PubChem BioAssay.

The source made the active and inactive calls.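 Rule for the calls, unless noted: active = fluorescence slope after compound addition differing from the mean of all tested samples at 99.7% confidence, mostly higher but some lower; inactive = the rest.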

For orientation: inhibition means the change of the read-out against control, counted positive when it falls.

Assay [1] is described as follows: inhibitors of TNFa-induced NFkB p65 translocation, primary screen, imaging, HUVEC, MLSMR starter and 10KST1 sets (AID 438;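 active = inhibition above 20% together with a positive visual image hit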;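 note: compound added about 3h40 before a 20 min TNFalpha stimulation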;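 for inhibition: signal is the nuclear over cytoplasmic p65 intensity ratio per well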). Conditions: HUVEC TNFa-induced p65 nuclear translocation; cell count: measured here: nuclei count (cytotoxicity indicator), at 2.08 µM; inhibition: at 2 µM, stronger effect = higher value, 0% TNFa-plus-vehicle, 100% no-TNFa wells.
Assay [2] in a line: reduction of polyQ htt aggregates in cells – imaging, exon1htt(103Q)mCFP cells, high-content imaging, primary screen (AID 483;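 active = visual image review flags a hit and inhibition of aggregation exceeds 20%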;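 note: compound exposure lasted 3 days before fixation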;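 for nuclei count: percent of the per-plate median nuclei count of sample wells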). Conditions: exon1htt(103Q)mCFP cell line, aggregate imaging, at 2 µM; inhibition of aggregation: stronger effect = higher value; nuclei count: measured here: cell count, toxicity.
The nature of assay [3]: endothelial E-selectin expression blockers – imaging, HUVEC, immunofluorescence, MLSMR starter and 10KST1 sets, primary screen (AID 487;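 active = visually confirmed hit in the image check and inhibition above 20%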;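 for inhibition: signal is fraction of cell area covered by stained E-selectin grains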;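 for nuclei count: 100% = median nuclei count of all wells on the same plate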). The following applies: HUVEC TNFalpha-induced E-selectin immunofluorescence imaging, at 2 µM; inhibition: stronger effect = higher value; nuclei count: measured here: cell number, toxicity.
In assay [4] the target is Voltage-gated potassium channel subunit beta-2 (Rattus norvegicus) (UniProt P62483). The assay can be described thus: inhibitors of rat Kvbeta2 reductase activity – biochemical, NADPH fluorescence, primary screen (AID 622;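 active = fluorescence slope higher than the sample average by over 3 SD, cut at about -0.22 in these data, passing the limit was not always enough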;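 note: slope of raw intensity against log time taken from 70 to 1610 s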). The following applies: recombinant KvBeta, 4-cyanobenzaldehyde reduction, at 10 µM, stronger effect = higher value.
Chain of Voltage-gated potassium channel subunit beta-2 (Rattus norvegicus) (P62483 whole entry, looked up): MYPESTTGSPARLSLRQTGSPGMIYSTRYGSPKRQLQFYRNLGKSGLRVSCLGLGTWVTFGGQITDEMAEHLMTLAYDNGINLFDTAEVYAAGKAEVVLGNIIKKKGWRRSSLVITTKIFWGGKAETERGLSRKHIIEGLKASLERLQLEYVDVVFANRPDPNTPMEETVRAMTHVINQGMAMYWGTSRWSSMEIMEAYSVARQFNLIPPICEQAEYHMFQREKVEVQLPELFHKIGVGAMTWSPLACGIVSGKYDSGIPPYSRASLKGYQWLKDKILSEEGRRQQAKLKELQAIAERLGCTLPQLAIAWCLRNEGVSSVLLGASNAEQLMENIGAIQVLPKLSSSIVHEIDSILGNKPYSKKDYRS
Assay [5] shares this target. Nature of the assay: enhancers of rat Kvbeta2 NADPH turnover – biochemical, NADPH fluorescence, primary screen (AID 623;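 active = NADPH fluorescence slope more negative than the mean of all samples by about 3 SD, 99.7% confidence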;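 note: fluorescence intensity change per second fitted from 20 to 320 s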). The following applies: Recombinant KvBeta, NADPH fluorescence decrease slope, 10 min; at 10 µM; stronger effect = lower value.
For assay [6], the target named is Muscarinic acetylcholine receptor M4 (Homo sapiens) (UniProt P08173). The assay can be described thus: M4-linked GIRK flux change, two-sided – cell-based, HEK293 M4/GIRK, thallium flux, BTC-AM, M4 allosteric agonist project, primary screen (AID 625).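 Note: thallium influx through GIRK channels coupled to M4 in HEK293 cells with BTC-AM dye.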 Conditions: at 10 µM, actives lie on both sides. In a few lines: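 Material: M4/GIRK1/GIRK2 stable HEK293 cell line. Medium: pH 7.3 thallium assay buffer. Dosing: single compound concentration, 10 µM final. Schedule: 1 h dye loading, 2 min kinetic read. Measured by: kinetic fluorescence with BTC-AM dye. Read-out: post-addition slope, 15–24 s, of baseline-normalized fluorescence. Benchmarks: carbachol and DMSO controls.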
Chain of Muscarinic acetylcholine receptor M4 (Homo sapiens) (P08173 whole entry, looked up): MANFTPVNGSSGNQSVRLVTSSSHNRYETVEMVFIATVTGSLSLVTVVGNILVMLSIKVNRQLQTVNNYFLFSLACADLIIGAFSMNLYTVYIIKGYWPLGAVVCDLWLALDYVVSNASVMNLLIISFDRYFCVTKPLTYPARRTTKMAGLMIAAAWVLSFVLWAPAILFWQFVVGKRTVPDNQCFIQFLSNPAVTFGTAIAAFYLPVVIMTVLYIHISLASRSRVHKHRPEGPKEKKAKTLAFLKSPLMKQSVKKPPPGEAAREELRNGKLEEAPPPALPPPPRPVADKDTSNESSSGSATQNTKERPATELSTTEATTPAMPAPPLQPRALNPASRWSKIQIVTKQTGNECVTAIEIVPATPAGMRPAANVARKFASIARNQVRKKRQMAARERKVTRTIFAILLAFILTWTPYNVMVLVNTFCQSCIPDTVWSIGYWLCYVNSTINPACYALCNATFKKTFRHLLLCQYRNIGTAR

Assay [7] in a line: blockers of RIG-like receptor reporter activation – cell-based, Sendai virus stimulus, luciferase, 10K MLSCN set, TLR/RLR signaling modifier project, primary screen (AID 602276;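 active = inhibition at or above 50% at 10 µM; inactive = inhibition below 50%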;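 note: firefly luciferase from ISG56 promoter only with Renilla not read in this screen; 0% = Sendai virus plus DMSO and 100% = medium plus DMSO without virus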). The following applies: HEK293 RL24 IRF3 luciferase reporter, at 10 µM, stronger effect = higher value.
Assay [8] can be described thus: TLR3 IRF3 reporter activation blockers – cell-based, poly I:C stimulus, luciferase, 10K MLSCN set, primary screen (AID 602277;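 active = inhibition of the reporter signal at or above 50%; inactive = inhibition below 50%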). The following applies: HEK293-TLR3 RL24 IRF3 luciferase reporter, at 10 µM, stronger effect = higher value. Background: Reporter assays use an easily measured gene product as a stand-in for the process of interest.

On to `CCCN(CCO)Cc1cccc(Br)c1`, for which the cell count in assay [1] is 492. Also, the inhibition is -1.1% (inactive) in assay [1], -109% (inactive) in assay [3], 14.5% (inactive) in assay [7] and 19.3% (inactive) in assay [8]. Besides, the inhibition of aggregation in assay [2] is 7.9% (inactive). Besides, the nuclei count in assay [2] is 93.6%; in assay [3], 109%. Moreover, the values for the fluorescence slope in assay [4] and in assay [6] were -0.437 (inactive) and 0.00547 (inactive), respectively. For the same compound, the NADPH fluorescence slope in assay [5] is 2.5e-05 (inactive).

Consider `Cc1noc(C)c1S(=O)(=O)N1CCC(C(=O)N2CCN(Cc3ccc4c(c3)OCO4)CC2)CC1`, for which the cell count in assay [1] was 721. Moreover, the inhibition in assay [1] was -6.9% (inactive); in assay [3], -40.5% (inactive); in assay [7] it was 13.4% (inactive); in assay [8], 17.8% (inactive). In addition, the inhibition of aggregation in assay [2] was 8.9% (inactive). Besides, the results for the nuclei count in assay [2] and in assay [3] were 107% and 103%, respectively. The fluorescence slope in assay [4] is -0.498 (inactive); in assay [6], 0.00556 (inactive). In addition, in assay [5], the NADPH fluorescence slope was 1.3e-06 (inactive).

`CC(OC(=O)c1cccc(NS(C)(=O)=O)c1)C(=O)Nc1ccc(N2CCOCC2)cc1` (centres undefined): the cell count in assay [1] is 415. Besides, the inhibition was -11.6% (inactive) in assay [1], -52.8% (inactive) in assay [3], 16.6% (inactive) in assay [7] and -7.05% (inactive) in assay [8]. Further, in assay [2], the inhibition of aggregation was -32.5% (inactive). The nuclei count is 101% in assay [2] and 148% in assay [3]. Further, the fluorescence slope is -0.559 (inactive) in assay [4] and 0.0061 (inactive) in assay [6]. Also, the NADPH fluorescence slope in assay [5] is -3.1e-05 (inactive).

For `CCCN(S(=O)(=O)c1ccc(OCC)cc1)S(=O)(=O)c1cccs1`, the cell count in assay [1] was found to be 457. The inhibition is 7.4% (inactive) in assay [1], -52.8% (inactive) in assay [3], -4.95% (inactive) in assay [7] and 2.38% (inactive) in assay [8]. For the same compound, the inhibition of aggregation in assay [2] is -7.2% (inactive). The nuclei count in assay [2] worked out at 109%; in assay [3] it was 101%. The fluorescence slope was -0.481 (inactive) in assay [4] and 0.00646 (inactive) in assay [6]. Further, in assay [5], the NADPH fluorescence slope was 0.0001 (inactive).

`COc1cc(C2C(C(=O)c3ccc(C)o3)=C(O)C(=O)N2c2cc(C)on2)cc(Br)c1O` (centres undefined): in assay [1], the cell count came to 724. In addition, the inhibition in assay [1] is -16.4% (inactive); in assay [3], -127% (inactive); in assay [7], 13.3% (inactive); in assay [8], 19.1% (inactive). Further, the inhibition of aggregation in assay [2] is -2.8% (inactive). Besides, the results for the nuclei count in assay [2] and in assay [3] were 109% and 118%, respectively. In addition, the figures for the fluorescence slope in assay [4] and in assay [6] were -0.518 (inactive) and 0.00505 (inactive), respectively. Also, in assay [5], the NADPH fluorescence slope was -3e-05 (inactive).

For the compound `CCC(=O)Nc1ccc(NC(=O)CSc2nnnn2C(C)C)cc1`, the cell count in assay [1] amounted to 667. In addition, the inhibition was -8.1% (inactive) in assay [1], -74.4% (inactive) in assay [3], 14.9% (inactive) in assay [7] and 16.2% (inactive) in assay [8]. Further, the inhibition of aggregation in assay [2] is -6% (inactive). The nuclei count in assay [2] is 74.9%; in assay [3] it was 129%. Besides, the fluorescence slope in assay [4] was -0.461 (inactive); in assay [6] it was 0.00465 (inactive). For the same compound, the NADPH fluorescence slope in assay [5] is -4.3e-05 (inactive).

As to `CN(Cc1cnn(C)c1)C(=O)c1cc2ccccc2oc1=O`, in assay [1], the cell count came to 682. In addition, the inhibition is 13% (inactive) in assay [1], 40% (inactive) in assay [3], 11.1% (inactive) in assay [7] and 14% (inactive) in assay [8]. Moreover, the inhibition of aggregation in assay [2] was -9.2% (inactive). Further, the nuclei count in assay [2] is 92.1%; in assay [3], 98.2%. Also, the figures for the fluorescence slope in assay [4] and in assay [6] were -0.484 (inactive) and 0.00454 (inactive), respectively. In addition, in assay [5], the NADPH fluorescence slope is -5.1e-05 (inactive).

Take `C=C(c1cccc2ccccc12)P(=O)(O)O`: in assay [1], the cell count is 429. The inhibition was 11.9% (inactive) in assay [1], 18.6% (inactive) in assay [3], 17.7% (inactive) in assay [7] and 22.1% (inactive) in assay [8]. Besides, in assay [2], the inhibition of aggregation is 18.4% (inactive). The nuclei count in assay [2] was found to be 92.8%; in assay [3], 99.8%. The results for the fluorescence slope in assay [4] and in assay [6] were -0.493 (inactive) and 0.00428 (inactive), respectively. In addition, the NADPH fluorescence slope in assay [5] is -0.000279 (inactive).

On to `Cc1ccc(C)n1-c1ccc(N2CCOCC2)cc1`, for which the cell count in assay [1] was found to be 406. Moreover, the inhibition in assay [1] was 1% (inactive); in assay [3], -44.4% (inactive); in assay [7] it was 11.4% (inactive); in assay [8] it was 8.15% (inactive). In addition, the inhibition of aggregation in assay [2] is 14.3% (inactive). In addition, the nuclei count was 99.8% in assay [2] and 111% in assay [3]. The fluorescence slope in assay [4] was -0.345 (inactive); in assay [6] it was 0.00513 (inactive). The NADPH fluorescence slope in assay [5] was -5.6e-05 (inactive).

For the compound `c1ccc(-c2nn3nnnc3c3ccccc23)cc1`, the cell count in assay [1] worked out at 194. The inhibition in assay [1] was -3% (inactive); in assay [3] it was -2.7% (inactive); in assay [7], 8.1% (inactive); in assay [8], 20.5% (inactive). In addition, the inhibition of aggregation in assay [2] is 6.8% (inactive). Besides, the values for the nuclei count in assay [2] and in assay [3] were 91.1% and 85.1%, respectively. Moreover, the fluorescence slope was -0.573 (inactive) in assay [4] and 0.00565 (inactive) in assay [6]. For the same compound, the NADPH fluorescence slope in assay [5] was -2.5e-05 (inactive).

Regarding `Cc1cc(NC(=O)C2CCCC2)nc2c1c(=O)oc1ccccc12`, the cell count in assay [1] stood at 601. Moreover, the inhibition in assay [1] is -3.4% (inactive); in assay [3], -16.3% (inactive); in assay [7], 7.38% (inactive); in assay [8] it was 9.88% (inactive). In assay [2], the inhibition of aggregation is 12.4% (inactive). Besides, the figures for the nuclei count in assay [2] and in assay [3] were 98.2% and 106%, respectively. For the same compound, the fluorescence slope in assay [4] is -0.578 (inactive); in assay [6], 0.00687 (inactive). Further, the NADPH fluorescence slope in assay [5] is -4.4e-05 (inactive).

Turning to `C=CCn1c(SCc2cc(=O)n3ccsc3n2)nnc1C1CCCCC1`, in assay [1], the cell count turned out to be 439. Further, the inhibition in assay [1] is 3.8% (inactive); in assay [3], 3.6% (inactive); in assay [7] it was 9.44% (inactive); in assay [8], 21.1% (inactive). Further, in assay [2], the inhibition of aggregation was -27.5% (inactive). Also, the nuclei count in assay [2] is 104%; in assay [3], 116%. Also, the fluorescence slope is -0.561 (inactive) in assay [4] and 0.00775 (inactive) in assay [6]. Moreover, the NADPH fluorescence slope in assay [5] is -1.8e-05 (inactive).

As for `O=c1[nH]c2ccccc2nc1NCCN1CCOCC1`, the cell count in assay [1] stood at 404. For the same compound, the inhibition in assay [1] is -26.6% (inactive); in assay [3], -80.4% (inactive); in assay [7] it was 8.81% (inactive); in assay [8], 1.66% (inactive). In assay [2], the inhibition of aggregation was -31.4% (inactive). Further, the nuclei count came out at 98.9% in assay [2] and 134% in assay [3]. Moreover, the fluorescence slope in assay [4] is -0.553 (inactive); in assay [6], 0.00364 (inactive). The NADPH fluorescence slope in assay [5] was -6.2e-05 (inactive).

Turning to `Cn1c(-c2ccccc2)c(CCO)c2ccccc21`, in assay [1], the cell count turned out to be 578. Besides, the inhibition in assay [1] was 13.7% (inactive); in assay [3], -60.6% (inactive); in assay [7] it was 6.84% (inactive); in assay [8], 6.66% (inactive). For the same compound, in assay [2], the inhibition of aggregation was -2.6% (inactive). Moreover, the nuclei count in assay [2] came to 88.3%; in assay [3] it was 152%. Further, the figures for the fluorescence slope in assay [4] and in assay [6] were -0.559 (inactive) and 0.00569 (inactive), respectively. Also, the NADPH fluorescence slope in assay [5] is -3.6e-05 (inactive).
